Source: ChEMBL document CHEMBL4732051, “The discovery of potent small molecule activators of human STING” (Eur J Med Chem, 2021)
Activity calls are given as the source filed them. The rule behind the calls is not given here.

What was measured:
HEK293T [1] = experiment: Activation of human STING H232 mutant expressed in HEK293T cells assessed as phosphorylation of IRF-3 at (Ser396) at 10 uM incubated for 2 hrs and measured by Western blot analysis; assay type: cell-based; conditions: filed as activator
Outline: (§1)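 HEK293T clones stably carrying each human STING variant, picked by blasticidin selection and limiting dilution. 5 x 10^5 cells were exposed to compound at 10μM for 2 h, lysed in RIPA with phosphatase and protease inhibitors, and 10 μg protein run on 10% SDS-PAGE. Immunoblots probed for pSTING (Ser366), pIRF3 (Ser396), total STING, IRF3 and actin, detected by ECL.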

[2] = AUC in BALB/c mouse at 5 mg/kg, iv measured up to 24 hrs by LC-MS/MS analysis; assay type: ADME, organism-based; parameters: route intravenous, dose 5 mg/kg, time <=24; conditions: in vivo
Outline: (§2)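 Overnight-fasted mice, n=3 per group, single dose by lateral tail vein (iv) or oral gavage (po). Retro-orbital blood under isoflurane at 2 min–24 h (iv) or 5 min–24 h (po). Plasma spun at 1500 x g, 15 min, 4 °C, stored -80 °C, then analysed by LCMS.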

[3] = tested on: Stimulator of interferon genes protein (Homo sapiens), Q86WV6 [UNDEFINED MUTATION]; experiment: Activation of human STING R232 in human dendritic cells assessed as induction of CD83 measured by qt-PCR analysis; assay type: cell-based; conditions: Dendritic cell, filed as activator
Outline: (§3)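 PBMC isolated on Histopaque 1077, ACK-lysed, monocytes purified by MACS. Monocytes at 1 x 10^6 cells/ml in RPMI/10% FBS with 100ng/ml GMCSF and 50ng/ml IL4, 37 °C, 5% CO2, for 24–36 h. Compound added (1% DMSO final) for 6 h. CD86 and CD83 read by qPCR as fold of vehicle-treated cells.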

[4] = tested on: Stimulator of interferon genes protein (Homo sapiens), Q86WV6 [UNDEFINED MUTATION]; experiment: Activation of human STING R232 in human MDA-MB-468 cells assessed as phosphorylation of IRF3 at (Ser396) at 10 uM incubated for 2 hrs and measured by Western blot analysis; assay type: cell-based; conditions: filed as activator
Outline: (§4)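 Tumor cell lines or human primary cells carrying endogenous STING variants; STING KO cells as control. 10µM for 2 h, then lysed in RIPA with phosphatase and protease inhibitors. 10 μg protein on 10% SDS-PAGE, blotted for pSTING (Ser366), pIRF3 (Ser396), STING, IRF3 and actin, ECL detection.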

[5] = Cmax in BALB/c mouse at 5 mg/kg, iv measured up to 24 hrs by LC-MS/MS analysis; assay type: ADME, organism-based; parameters: route intravenous, dose 5 mg/kg, time <=24; conditions: in vivo; outline: as §2
HEK293T [6] = experiment: Activation of human STING R232H mutant expressed in HEK293T cells assessed as phosphorylation of IFR3 at (Ser396) upto 10 uM incubated for 2 hrs and measured by Western blot analysis; assay type: cell-based; conditions: filed as activator, dose microM <=10, time 2.0 hrs; outline: as §1
[7] = tested on: Stimulator of interferon genes protein (Homo sapiens), Q86WV6 [UNDEFINED MUTATION]; experiment: Activation of human STING R232 in human CCRF-SB cells assessed as phosphorylation at (Ser366) at 10 uM incubated for 2 hrs and measured by Western blot analysis; assay type: cell-based; conditions: filed as activator; outline: as §4
[8] = tested on: Stimulator of interferon genes protein (Homo sapiens), Q86WV6 [G230A,R293Q]; experiment: Activation of human STING AQ mutant expressed in HEK293T cells assessed as phosphorylation at (Ser366) at 10 uM incubated for 2 hrs and measured by Western blot analysis; assay type: cell-based; conditions: filed as activator; outline: as §1
[9] = molecular target: T1, Stimulator of interferon genes protein (Homo sapiens, UniProt Q86WV6); experiment: Activation of human STING expressed in human PBMC cells assessed as phosphorylation at (ser366) at 10 uM incubated for 2 hrs and measured by Western blot analysis; assay type: cell-based; conditions: filed as activator; outline: as §4
[10] = molecular target: T2, Stimulator of interferon genes protein (Mus musculus) (UniProt Q3TBT3); experiment: Activation of mouse STING
T2 sequence (whole entry): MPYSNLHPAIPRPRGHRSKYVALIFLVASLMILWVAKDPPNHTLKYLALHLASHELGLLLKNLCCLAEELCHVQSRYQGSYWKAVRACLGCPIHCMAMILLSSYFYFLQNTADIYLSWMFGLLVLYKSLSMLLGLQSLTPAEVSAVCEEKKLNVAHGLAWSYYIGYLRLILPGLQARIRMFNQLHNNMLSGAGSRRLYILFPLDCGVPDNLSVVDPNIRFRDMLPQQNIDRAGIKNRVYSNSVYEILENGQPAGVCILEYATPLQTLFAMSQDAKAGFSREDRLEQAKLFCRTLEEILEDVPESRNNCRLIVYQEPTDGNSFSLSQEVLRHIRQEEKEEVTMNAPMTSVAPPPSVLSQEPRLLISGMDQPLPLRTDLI

CCRF-SB = experiment: Activation of human wild type STING R232 expressed in CCRF-SB cells assessed as phosphorylation at (Ser396) at 10 uM incubated for 2 hrs and measured by Western blot analysis; conditions: filed as activator
[11] = Cmax in BALB/c mouse at 10 mg/kg, po measured up to 24 hrs by LC-MS/MS analysis; assay type: ADME, organism-based; parameters: route oral, dose 10 mg/kg, time <=24; conditions: in vivo; outline: as §2
[12] = Stability in mouse plasma at 37 degC by LC-MS/MS analysis; assay type: ADME, cell-free
Outline: (§5)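 Compound at 10 μM was incubated in mouse or human plasma at 37°C and its stability assessed.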

HEK293T [13] = experiment: Induction of STING Q mutant (unknown origin) expressed in HEK293T cells assessed as increase in luciferase coupled ISG54-ISRE activity incubated for 18 hrs luciferase reporter gene assay; assay type: cell-based; conditions: Homo sapiens, filed as activator
[14] = tested on: Stimulator of interferon genes protein (Homo sapiens), Q86WV6 [UNDEFINED MUTATION]; experiment: Activation of human STING R232 in human dendritic cells assessed as induction of CD86 measured by qt-PCR analysis; assay type: cell-based; conditions: Dendritic cell, filed as activator; outline: as §3
[15] = Oral bioavailability in BALB/c mouse at 10 mg/kg measured up to 24 hrs by LC-MS/MS analysis; assay type: ADME, organism-based; conditions: in vivo
Outline: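 Overnight-fasted mice, randomized, n=3 per group, each given a single dose by lateral tail vein (iv) or oral gavage. Blood (50 μl per point, under isoflurane) was taken from the retro-orbital plexus. Sampling was at 2 min–24 h after iv and 5 min–24 h after oral dosing. Plasma was separated at 1500 x g for 15 min at 4 °C, stored at -80 °C, and analysed by LCMS.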

[16] = molecular target: T1, Stimulator of interferon genes protein; experiment: Activation of wild-type human STING expressed in HEK293T cells assessed as IRF3 reporter activation measured after 20 hrs by luciferase reporter gene assay; assay type: cell-based
[17] = molecular target: T1, Stimulator of interferon genes protein; experiment: Activation of human STING in human PBMC cells assessed as induction of IL6 expression at 10 uM measured by qt-PCR analysis; assay type: cell-based; conditions: filed as activator
Outline: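 2 x 10^5 freshly isolated human PBMC from healthy donors, separated on Histopaque, given a single compound concentration. Harvested early (6 hr) or late (20h). Cytokine mRNA read by qRT-PCR as relative normalized expression (fold) against vehicle-treated cells.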

HEK293T [18] = experiment: Activation of human STING H232 mutant expressed in HEK293T cells assessed as phosphorylation at (Ser366) at 10 uM incubated for 2 hrs and measured by Western blot analysis; assay type: cell-based; conditions: filed as activator; outline: as §1
[19] = Stability in human plasma at 37 degC by LC-MS/MS analysis; assay type: ADME, cell-free; outline: as §5
HeLa = experiment: Cytotoxicity against human HeLa cells at 5 to 10 uM; assay type: cell-based; conditions: dose 5-10 µM

T1 sequence (Q86WV6 whole entry): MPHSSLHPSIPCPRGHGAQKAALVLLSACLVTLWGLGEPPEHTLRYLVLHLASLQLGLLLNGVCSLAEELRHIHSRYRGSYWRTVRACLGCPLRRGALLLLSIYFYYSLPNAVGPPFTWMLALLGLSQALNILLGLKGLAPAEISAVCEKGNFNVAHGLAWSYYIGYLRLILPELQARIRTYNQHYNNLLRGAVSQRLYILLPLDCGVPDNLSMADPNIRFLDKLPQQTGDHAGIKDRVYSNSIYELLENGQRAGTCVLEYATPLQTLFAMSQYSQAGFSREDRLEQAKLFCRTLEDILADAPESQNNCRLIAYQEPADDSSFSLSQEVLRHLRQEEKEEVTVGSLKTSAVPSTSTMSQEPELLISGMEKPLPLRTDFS
Chain of Stimulator of interferon genes protein (Homo sapiens), Q86WV6 [UNDEFINED MUTATION] (Q86WV6 whole entry, looked up, stated change not applied): as the sequence (Q86WV6 whole entry) above
Chain of Stimulator of interferon genes protein (Homo sapiens), Q86WV6 [G230A,R293Q] (Q86WV6 whole entry G230A/R293Q): as the sequence (Q86WV6 whole entry) above, with G230A, R293Q counted along it

CC1(C)C(=O)N(Cc2c(F)cccc2Cl)c2cc(C(=O)NCc3c(F)cc(F)cc3F)ccc21
Activity (HEK293T [1]): Active | AUC at 24 h [2]: 1220 ng·h/mL | Activity [3]: Active | Activity [4]: Active | Cmax [5]: 1870 ng/mL | Activity (HEK293T [6]): Dose-dependent effect | Activity [7]: Active | Activity [8]: Active | Activity [9]: Active | Activity [10]: inactive | Activity (CCRF-SB): Active | Cmax [11]: 1720 ng/mL | Stabilty [12]: Stable | Activity (HEK293T [13]): Active | Activity [14]: Active | bioavailability [15]: 86% | EC50 [16]: 185 nM | Activity [17]: Active | Activity (HEK293T [18]): Active | Stabilty [19]: Stable | Activity (HeLa): Non-Toxic
